For data set [1], the target named is T1, Proprotein convertase subtilisin/kexin type 6 (Homo sapiens, UniProt P29122).
T1 sequence (P29122 whole entry): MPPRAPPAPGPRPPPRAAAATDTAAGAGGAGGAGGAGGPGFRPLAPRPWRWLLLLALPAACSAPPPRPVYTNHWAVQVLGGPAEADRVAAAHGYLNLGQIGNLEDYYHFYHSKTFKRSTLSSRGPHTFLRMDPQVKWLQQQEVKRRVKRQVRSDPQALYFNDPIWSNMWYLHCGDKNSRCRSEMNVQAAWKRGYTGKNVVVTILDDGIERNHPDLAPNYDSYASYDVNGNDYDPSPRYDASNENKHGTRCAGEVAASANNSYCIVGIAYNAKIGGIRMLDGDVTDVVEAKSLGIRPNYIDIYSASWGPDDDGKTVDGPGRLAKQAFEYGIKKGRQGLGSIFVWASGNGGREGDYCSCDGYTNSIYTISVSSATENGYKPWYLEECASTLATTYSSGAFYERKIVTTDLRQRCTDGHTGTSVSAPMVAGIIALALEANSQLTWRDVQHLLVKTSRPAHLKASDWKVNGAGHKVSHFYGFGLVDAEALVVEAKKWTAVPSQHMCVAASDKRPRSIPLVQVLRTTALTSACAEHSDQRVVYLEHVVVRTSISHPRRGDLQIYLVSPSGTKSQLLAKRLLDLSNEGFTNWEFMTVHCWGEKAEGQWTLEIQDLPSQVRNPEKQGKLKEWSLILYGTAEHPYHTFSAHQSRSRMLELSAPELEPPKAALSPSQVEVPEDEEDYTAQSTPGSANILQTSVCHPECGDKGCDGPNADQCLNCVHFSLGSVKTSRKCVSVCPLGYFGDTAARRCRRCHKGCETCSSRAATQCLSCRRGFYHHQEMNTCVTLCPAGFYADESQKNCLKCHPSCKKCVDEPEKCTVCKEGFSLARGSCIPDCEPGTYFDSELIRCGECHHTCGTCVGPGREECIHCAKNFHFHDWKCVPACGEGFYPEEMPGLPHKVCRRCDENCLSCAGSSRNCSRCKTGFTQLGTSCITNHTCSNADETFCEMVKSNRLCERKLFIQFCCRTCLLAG
The data set can be described thus: Inhibition of recombinant human PACE4 using pGlu-Arg-Thr-Lys-Arg-AMC peptide as substrate by spectrofluorometry.

Data set [2] deals with DU-145. The data set is described as follows: Antiproliferative activity against human DU145 cells at <150 uM after 72 hrs by MTT assay. The data set is classed as functional, cell-based. The method in brief: (§1)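 Doses tested up to 150 µM. MTT read-out on DU145 (RPMI-1640, 5% FBS) or LNCaP (RPMI-1640, 10% FBS).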
(Tetrazolium dyes change colour on reduction, which living cells bring about.)

Data set [3] deals with LNCaP. The data set can be described thus: Antiproliferative activity against human LNCAP cells at <150 uM after 72 hrs by MTT assay. In kind it is functional, cell-based. The method in brief:
as §1

Another data set addresses Furin (Homo sapiens, UniProt P09958). The data set can be described thus: Inhibition of recombinant human furin using pGlu-Arg-Thr-Lys-Arg-AMC peptide as substrate by spectrofluorometry. The method in brief:
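Recombinant human furin at 0.54 nM (Km 5.040 µM) in 100 mM Hepes pH 7.5, 1 mM CaCl2, 1 mM β-mercaptoethanol and 1.8 mg/mL BSA. Substrate pGlu-RTKR-AMC at 100 µM per well. Fluorescence read at ex 370 / em 460 nm. Ki derived by Cheng-Prusoff.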

Data set [4] in a line: Drug uptake in human DU145 cells at 1 uM after 48 hrs using FITC-labeled compounds by propidium iodide/ trypan blue-dual staining based flow cytometry. The data set is classed as ADME, cell-based. As to conditions: du-145, 1 h, in the assay text read “1 hr” for “48 hrs”. The method in brief: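 DU145 cells plated at 200000 per 100 mm dish and grown 48 h at 37 °C. FITC-labelled analogue added at 1 µM for 1 h at 37 °C. Cells harvested with 0.05% trypsin and washed in PBS. PI added at 10 µg/mL final just before acquisition. A parallel set was quenched with 0.04% trypan blue. Flow cytometry on ≥10000 events with 488/638 nm lasers.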
For orientation: A flow cytometer gives signals particle by particle.

The species named for another data set is Homo sapiens. The data set is described as follows: Selectivity ratio of Ki for recombinant human furin to Ki for recombinant human PACE4. The method in brief:
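Ratio of Ki values. Furin Ki measured at 0.54 nM enzyme in Hepes pH 7.5; PACE4 Ki measured at 20.18 nM enzyme in Bis-Tris pH 6.5. Both used 100 µM pGlu-RTKR-AMC with fluorescence at ex 370 / em 460 nm, and Ki came from Cheng-Prusoff (Morrison's equation for one PACE4 value).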

Data set [5] concerns DU-145. The data set is described as follows: Antiproliferative activity against human DU145 cells after 72 hrs by MTT assay. In kind it is functional, cell-based. As to conditions: for pIC50: Homo sapiens, DU-145, 72 h, read-out: IC50; for IC50: du-145. The method in brief:
(§2)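 MTT proliferation read-out. DU145 cultured in RPMI-1640 with 5% FBS; LNCaP cultured in RPMI-1640 with 10% FBS. IC50 calculated from dose-response curves.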

Data set [6] has as its system LNCaP. The data set is described as follows: Antiproliferative activity against human LNCAP cells after 72 hrs by MTT assay. In kind it is functional, cell-based. The settings on record: for pIC50: Homo sapiens, LNCaP, 72 h, read-out: IC50; for IC50: lncap. The method in brief:
as §2

Data set [7] in a line: Half life in human plasma. The data set is classed as ADME, cell-free.

pIC50, pKi: −log10 of the molar value. Active and inactive are the calls of the source. No cut-off for these calls is given here. Square brackets hold non-standard residues; d marks the D form. Peptide text beside a SMILES is read from it. * marks the point of attachment. NH(4-amidinobenzyl) = N=C(N)c1ccc(CN*)cc1

Sequence of Furin (P09958 whole entry): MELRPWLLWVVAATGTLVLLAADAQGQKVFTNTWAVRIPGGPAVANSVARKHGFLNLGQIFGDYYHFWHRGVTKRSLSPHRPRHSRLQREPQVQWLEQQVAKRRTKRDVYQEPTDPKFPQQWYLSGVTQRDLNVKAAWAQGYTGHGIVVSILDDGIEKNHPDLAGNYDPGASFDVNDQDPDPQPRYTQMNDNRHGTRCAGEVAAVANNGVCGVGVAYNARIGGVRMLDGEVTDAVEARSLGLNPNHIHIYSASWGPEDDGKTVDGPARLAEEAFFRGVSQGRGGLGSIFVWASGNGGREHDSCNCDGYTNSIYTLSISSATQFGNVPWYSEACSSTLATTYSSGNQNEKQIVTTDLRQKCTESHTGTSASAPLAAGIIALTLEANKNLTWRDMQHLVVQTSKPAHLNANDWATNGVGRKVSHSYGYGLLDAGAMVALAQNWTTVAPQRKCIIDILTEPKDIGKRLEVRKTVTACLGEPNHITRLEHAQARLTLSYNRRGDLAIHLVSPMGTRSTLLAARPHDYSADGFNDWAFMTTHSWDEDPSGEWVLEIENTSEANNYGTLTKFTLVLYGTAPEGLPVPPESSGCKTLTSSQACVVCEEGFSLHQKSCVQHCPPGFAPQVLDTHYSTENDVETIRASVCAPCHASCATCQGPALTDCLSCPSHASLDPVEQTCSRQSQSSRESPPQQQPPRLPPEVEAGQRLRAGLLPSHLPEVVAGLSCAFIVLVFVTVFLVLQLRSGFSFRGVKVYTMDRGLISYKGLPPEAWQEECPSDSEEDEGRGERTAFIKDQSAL

A word on the pKi: it is the negative decadic logarithm of the Ki, by convention in mol/L. On to `CC(=O)N[C@H](CC(C)C)C(=O)N[C@@H](CC(C)C)C(=O)N[C@@H](CC(C)C)C(=O)N[C@@H](CC(C)C)C(=O)N[C@@H](CCCNC(=N)N)C(=O)N[C@H](C(=O)N[C@@H](CCCCN)C(=O)N[C@H](CO)CCCNC(=N)N)C(C)C`, for which the pKi in data set [1] is 6.72; on Furin, 6.60. Moreover, the outcome in the data set on DU-145 [2] and with LNCaP [3] was inactive.

`CC(C)C[C@H](NC(=O)[C@H](CC(C)C)NC(=O)[C@H](CC(C)C)NC(=O)[C@@H](CC(C)C)NC(=O)CCN)C(=O)N[C@@H](CCCNC(=N)N)C(=O)N[C@H](C(=O)N[C@@H](CCCCN)C(=O)NCc1ccc(C(=N)N)nc1)C(C)C`: the Drug uptake entry in data set [4] is given as “Active”.

Broadly, the pIC50 is −log10 of the IC50, conventionally taken in molar units. Turning to `CC(=O)N[C@H](CC(C)C)C(=O)N[C@@H](CC(C)C)C(=O)N[C@@H](CC(C)C)C(=O)N[C@@H](CC(C)C)C(=O)N[C@@H](CCCNC(=N)N)C(=O)N[C@H](C(=O)N[C@@H](CCCCN)C(=O)NCCc1ccc(C(=N)N)cc1)C(C)C`, the pKi in data set [1] was 7.77; at Furin, 7.39. Also, the Ratio Ki in the data set listed under Homo sapiens was found to be 2. Moreover, the pIC50 in the data set on DU-145 [5] and in the data set with LNCaP [6] was 4.10 throughout.

Regarding `CC(=O)N[C@H](CC(C)C)C(=O)N[C@@H](CC(C)C)C(=O)N[C@@H](CC(C)C)C(=O)N[C@@H](CC(C)C)C(=O)N[C@@H](CCCNC(=N)N)C(=O)N[C@H](C(=O)N[C@@H](CCCCN)C(=O)NCc1ccc(C(=N)N)cc1)C(C)C` (Ac-[dL]LLLRVK-{NH(4-amidinobenzyl)}), the Ratio Ki in the data set listed under Homo sapiens amounted to 2.

Usually half-life stands for the time in which the quantity being followed falls by half. A low value points to rapid decline. Take Ac-LLLLRVKR-NH2: the pIC50 in the data set with DU-145 [5] was 4.60; in the data set on LNCaP [6], 4.35. The half-life in [7] is 1.7 h.

As to `CC(=O)N[C@H](CC(C)C)C(=O)N[C@@H](CC(C)C)C(=O)N[C@@H](CC(C)C)C(=O)N[C@@H](CC(C)C)C(=O)N[C@@H](CCCNC(=N)N)C(=O)N[C@H](C(=O)N[C@@H](CCCCN)C(=O)NCc1ccc2c(N)n[nH]c2c1)C(C)C`, the values for the pKi (in [1]; at Furin) were 6.15 and 6.08, respectively. The Ratio Ki in the data set listed under Homo sapiens worked out at 1. Also, the IC50 entry with DU-145 [5] and in the data set on LNCaP [6] was “Nd(Insoluble)” throughout.

Consider `CC(=O)N[C@H](CC(C)C)C(=O)N[C@@H](CC(C)C)C(=O)N[C@@H](CC(C)C)C(=O)N[C@@H](CC(C)C)C(=O)N[C@@H](CCCNC(=N)N)C(=O)N[C@H](C(=O)N[C@@H](CCCCN)C(=O)N[C@@H](CCCNC(=N)N)C(N)=O)C(C)C`, for which the Ratio Ki in the data set filed under Homo sapiens was 32.

Turning to `CC(=O)N[C@H](CC(C)C)C(=O)N[C@@H](CC(C)C)C(=O)N[C@@H](CC(C)C)C(=O)N[C@@H](CC(C)C)C(=O)N[C@@H](CCCNC(=N)N)C(=O)N[C@H](C(=O)N[C@@H](CCCCN)C(=O)NCc1ccc(C(=N)N)nc1)C(C)C`, the results for the pKi (in data set [1]; at Furin) were 8.59 and 7.67, respectively. In addition, the Ratio Ki in the data set filed under Homo sapiens is 8. Moreover, the values for the pIC50 in the data set on DU-145 [5] and with LNCaP [6] were 3.89 and 3.85, respectively.

`CC(=O)N[C@H](CC(C)C)C(=O)N[C@@H](CC(C)C)C(=O)N[C@@H](CC(C)C)C(=O)N[C@@H](CC(C)C)C(=O)N[C@@H](CCCNC(=N)N)C(=O)N[C@H](C(=O)N[C@@H](CCCCN)C(=O)NCC#CCNC(=N)N)C(C)C`: the values for the pKi (in data set [1]; on Furin) were 7.49 and 7.22, respectively. In the data set filed under Homo sapiens, the Ratio Ki worked out at 2. Also, the pIC50 was 3.96 in the data set with DU-145 [5] and 3.90 in the data set with LNCaP [6].

In the case of `CC(=O)N[C@H](CC(C)C)C(=O)N[C@@H](CC(C)C)C(=O)N[C@@H](CC(C)C)C(=O)N[C@@H](CC(C)C)C(=O)N[C@@H](CCCNC(=N)N)C(=O)N[C@H](C(=O)N[C@@H](CCCCN)C(=O)NCc1ccc(C(=N)N)c(N)c1)C(C)C`, the pKi in [1] is 7.85; on Furin it was 7.22. The Ratio Ki in the data set listed under Homo sapiens is 4. Moreover, the pIC50 in the data set on DU-145 [5] is 4.21; with LNCaP [6], 4.24.

Turning to `CC(C)C[C@H](NC(=O)[C@H](CC(C)C)NC(=O)[C@H](CC(C)C)NC(=O)[C@@H](CC(C)C)NC(=O)CCN)C(=O)N[C@@H](CCCNC(=N)N)C(=O)N[C@H](C(=O)N[C@@H](CCCCN)C(=O)NCc1ccc(C(=N)N)cc1)C(C)C`, the Drug uptake entry in data set [4] is “Active”.

On to `CC(=O)N[C@H](CC(C)C)C(=O)N[C@@H](CC(C)C)C(=O)N[C@@H](CC(C)C)C(=O)N[C@@H](CC(C)C)C(=O)N[C@@H](CCCNC(=N)N)C(=O)N[C@H](C(=O)N[C@@H](CCCCN)C(=O)NCc1ccc2c(N)noc2c1)C(C)C`, for which the pKi is 6.30 in [1] and 6.21 at Furin. Also, the Ratio Ki in the data set listed under Homo sapiens was found to be 1. In addition, the IC50 entry in the data set on DU-145 [5] and with LNCaP [6] was “Nd(Insoluble)” throughout.

Consider `CC(=O)N[C@H](CC(C)C)C(=O)N[C@@H](CC(C)C)C(=O)N[C@@H](CC(C)C)C(=O)N[C@@H](CC(C)C)C(=O)N[C@@H](CCCNC(=N)N)C(=O)N[C@H](C(=O)N[C@@H](CCCCN)C(=O)NC/C=C/CNC(=N)N)C(C)C`, for which the values for the pKi (in data set [1]; at Furin) were 7.89 and 7.42, respectively. In the data set filed under Homo sapiens, the Ratio Ki amounted to 3. Moreover, the pIC50 is 4.40 in the data set with DU-145 [5] and 3.68 with LNCaP [6].

With `CC(=O)N[C@H](CC(C)C)C(=O)N[C@@H](CC(C)C)C(=O)N[C@@H](CC(C)C)C(=O)N[C@@H](CC(C)C)C(=O)N[C@@H](CCCNC(=N)N)C(=O)N[C@H](C(=O)N[C@@H](CCCCN)C(=O)NCc1c(F)c(F)c(C(=N)N)c(F)c1F)C(C)C`, the negative logarithm of the Ki (pKi) is 6.62 in data set [1] and 6.22 at Furin. In addition, in the data set filed under Homo sapiens, the Ratio Ki came out at 2. Besides, the pIC50 with DU-145 [5] is 4.16; with LNCaP [6], 3.64.

Turning to `CC(=O)N[C@H](CC(C)C)C(=O)N[C@@H](CC(C)C)C(=O)N[C@@H](CC(C)C)C(=O)N[C@@H](CC(C)C)C(=O)N[C@@H](CCCNC(=N)N)C(=O)N[C@H](C(=O)N[C@@H](CCCCN)C(=O)NCc1ccc(C(=N)N)c(O)c1)C(C)C`, the values for the pKi (in data set [1]; at Furin) were 7.28 and 6.62, respectively. In addition, the Ratio Ki in the data set listed under Homo sapiens amounted to 5. The results for the pIC50 in the data set on DU-145 [5] and with LNCaP [6] were 4.30 and 3.95, respectively.

Source of the values: ChEMBL document CHEMBL4257595, “Improving the Selectivity of PACE4 Inhibitors through Modifications of the P1 Residue” (J Med Chem, 2018).
